In PubChem BioAssay AID492976 (The Scripps Research Institute Molecular Screening Center, 2010):
The source made the active and inactive calls.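 Rule for the calls: active = inhibition of 35% or more of the parasite aminopeptidase activity in malaria cell lysate; inactive = inhibition below 35%.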

Each compound was assayed against Aminopeptidase N (Plasmodium falciparum (isolate 3D7)) (UniProt O96935) (assay: PfM1AAP inhibitors in parasite lysate, late-stage follow-up, cell lysate, fluorescence, malaria cell lysate, powder samples (AID 492976)). Details: P. falciparum lysate, H-Arg-NHMec fluorogenic substrate; at 5 µM; stronger effect = higher value.
Aminopeptidase N (Plasmodium falciparum (isolate 3D7)), sequence (O96935 whole entry, looked up): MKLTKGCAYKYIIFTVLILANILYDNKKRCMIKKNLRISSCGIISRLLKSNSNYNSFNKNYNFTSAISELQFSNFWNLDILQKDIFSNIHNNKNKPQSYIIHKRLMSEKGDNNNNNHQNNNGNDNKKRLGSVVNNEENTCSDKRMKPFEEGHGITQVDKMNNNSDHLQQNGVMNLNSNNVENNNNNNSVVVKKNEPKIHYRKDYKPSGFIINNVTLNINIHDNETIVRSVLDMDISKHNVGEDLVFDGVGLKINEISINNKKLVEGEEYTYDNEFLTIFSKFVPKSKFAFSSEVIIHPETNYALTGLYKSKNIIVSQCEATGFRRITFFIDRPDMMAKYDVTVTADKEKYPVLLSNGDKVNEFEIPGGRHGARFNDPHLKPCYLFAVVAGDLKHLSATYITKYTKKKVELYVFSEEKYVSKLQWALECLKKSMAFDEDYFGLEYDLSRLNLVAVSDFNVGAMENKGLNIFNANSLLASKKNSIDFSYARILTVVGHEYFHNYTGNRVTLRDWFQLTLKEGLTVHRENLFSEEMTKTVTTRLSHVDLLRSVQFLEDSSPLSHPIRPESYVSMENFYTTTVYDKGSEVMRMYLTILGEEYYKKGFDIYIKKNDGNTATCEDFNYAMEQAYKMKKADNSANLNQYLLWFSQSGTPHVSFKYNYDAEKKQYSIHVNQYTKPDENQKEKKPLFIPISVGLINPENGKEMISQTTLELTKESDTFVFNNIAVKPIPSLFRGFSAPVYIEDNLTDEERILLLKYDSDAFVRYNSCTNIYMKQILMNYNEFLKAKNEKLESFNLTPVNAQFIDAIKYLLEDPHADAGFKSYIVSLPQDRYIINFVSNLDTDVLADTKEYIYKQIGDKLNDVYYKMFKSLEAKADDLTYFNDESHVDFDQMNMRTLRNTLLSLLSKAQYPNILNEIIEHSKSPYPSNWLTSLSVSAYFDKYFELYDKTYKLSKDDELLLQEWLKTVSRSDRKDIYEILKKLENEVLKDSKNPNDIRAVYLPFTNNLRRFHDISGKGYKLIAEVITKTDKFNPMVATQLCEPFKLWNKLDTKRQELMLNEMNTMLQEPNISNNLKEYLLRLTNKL
Procedure, shortened: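 test system = Plasmodium falciparum parasite cell lysate as enzyme source | medium = 25 mM Tris-HCl buffer, pH 7.5 | times = 10 min preincubation, 30 min reading | technique = kinetic NHMec fluorescence, ex 370 nm, em 460 nm, 60-s intervals | measure = percent inhibition relative to uninhibited and lysate-free wells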
With `COc1ccccc1-c1nc2ccccc2c(=O)n1NC(=O)c1cccs1` the inhibition was 0% (inactive). For `O=C(O)CCC(=O)N1N=C(c2c(-c3ccccc3)c3cc(Cl)ccc3[nH]c2=O)CC1c1cccs1` (stereo not drawn), the inhibition was 3% (inactive). `O=C(NCc1cccc(F)c1)C1CCN(S(=O)(=O)Cc2ccccc2)CC1` showed an inhibition of 35%. For `O=C1N=c2ccccc2=C1c1sc(=S)n(NC(=O)c2cccc(O)c2)c1O`, the inhibition was 17% (inactive). `O=C1/C(=C/c2cccs2)SC(=S)N1NS(=O)(=O)c1ccccc1` was tested, and the inhibition was 0% (inactive). In the case of `O=C1N=c2ccccc2=C1c1sc(=S)n(NC(=O)c2ccccc2)c1O`, the inhibition is reported as 0% (inactive). `O=C(Nn1c(C2CCC2)nc2ccccc2c1=O)c1cccs1` was tested, and the inhibition was 0% (inactive). `O=C(NCc1ccco1)C1CCCN(S(=O)(=O)c2cccc3nonc23)C1` (stereo not drawn) was tested, and the inhibition was 0% (inactive). `O=C(O)CCC(=O)N1N=C(c2c(-c3ccccc3)c3cc(Cl)ccc3[nH]c2=O)CC1c1ccco1` (stereo not drawn) was tested, and the inhibition was 2% (inactive). `O=C(NCCC1=CCCCC1)C1CCN(S(=O)(=O)c2ccc(Br)s2)CC1` was tested, and the inhibition was 13% (inactive). In the case of `COc1ccc(C2CC(c3c(-c4ccccc4)c4cc(Cl)ccc4[nH]c3=O)=NN2C(=O)CCC(=O)O)cc1` (stereo not drawn), the inhibition is reported as 0% (inactive). For `CC(=O)N1N=C(c2c(O)n(C)c(=O)n(C)c2=O)CC1c1ccccc1` (stereo not drawn), the inhibition was 0% (inactive). With `COc1ccc(OC)c(/C=C2\SC(=S)N(C(C(=O)O)c3ccccc3)C2=O)c1` (stereo not drawn) the inhibition was 0% (inactive).
